Series [1] in a line: Cytotoxicity against human Bel7402 cells by MTT assay. Type of series: functional, cell-based. The following applies: Bel-7402.
The next series has as its system HT-29. Description: Cytotoxicity against human HT-29 cells by MTT assay. The series is classed as functional, cell-based.
Series [2] is described as follows: Cytotoxicity against human BGC823 cells by MTT assay. Type of series: functional, cell-based. The following applies: BGC-823.
For the next series, the system named is A549. In words: Cytotoxicity against human A549 cells by MTT assay. Type of series: functional, cell-based.
A further series relates to BV-2. In words: Inhibition of LPS-induced NO production in mouse BV2 cells assessed as reduction in nitrite level pretreated for 24 hrs before LPS treatment for additional 24 hrs by Griess reaction method. Type of series: functional, cell-based. An outline of the steps: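 BV2 microglia plated and preincubated 24 h, then exposed to LPS 0.3 μg/mL for a further 24 h. Nitrite in the culture supernatant measured by Griess reaction at OD 550 nm against a NaNO2 standard. Curcumin served as positive control. IC50 given as mean ± SD of three independent experiments.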

For the next series, the system named is A2780. In words: Cytotoxicity against human A2780 cells by MTT assay. Type of series: functional, cell-based.
Series [3] is described as follows: Cytotoxicity against mouse BV2 cells assessed as cell viability by MTT assay. The series is classed as cell-based, BV-2. The following applies: read-out: Activity. A digest of the protocol: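 Murine microglial BV2 cells under the LPS-activation conditions of the NO assay. Viability read by MTT and expressed as a percentage of the LPS-only treatment group. Means ± SD from three independent experiments.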

For a further series, the system named is HepG2. Description: Hepatoprotective activity against APAP-induced toxicity in human HepG2 cells assessed as cell survival rate at 10 uM incubated for 48 hrs by MTT assay. The following applies: HepG2, 48 h, read-out: Survival. Type of series: functional. A digest of the protocol: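 HepG2 cells grown in DMEM with 10% fetal calf serum and penicillin/streptomycin at 37 °C, 5% CO2, then seeded and incubated overnight. Test sample (10 μM) added together with APAP (final 8 mM) for 48 h. MTT at 0.5 mg/mL for 4 h, formazan dissolved in DMSO, absorbance read at 570 nm. Survival given as % of normal cells; bicyclol (10 μM) positive control; n = 3.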

As for `CC(/C=C/[C@@]1(O)C(C)(C)CCC[C@@]1(C)O)=C\C(=O)O[C@H]1[C@H](O[C@@H]2OC=C[C@H]3[C@H](O)[C@@H]4O[C@]4(CO)[C@@H]23)O[C@H](CO)[C@@H](O)[C@@H]1O`, the half-maximal inhibitory concentration (IC50) in series [1] was over 10 µM; in the series on HT-29, over 10 µM; in series [2], over 10 µM; with A549, over 10 µM; in the series with BV-2 it was 2.5 µM; in the series on A2780 it was over 10 µM. Moreover, the viability in series [3] is 91.7%.

For `OC[C@H]1O[C@@H](O[C@@H]2OC=C[C@H]3[C@H](O)[C@@H]4O[C@]4(CO)[C@@H]23)[C@H](O)[C@@H](O)[C@@H]1O` [CATALPOL], the IC50 is over 10 µM in series [1]; over 10 µM in the series on HT-29; over 10 µM in series [2]; over 10 µM in the series with A549; 7.3 µM with BV-2; over 10 µM with A2780. Further, the viability in series [3] came to 86.1%. Moreover, the viability at 10 µM with HepG2 was found to be 69.1%.

Values taken from ChEMBL document CHEMBL3808301, “Bioactive Iridoid Glycosides from the Whole Plants of Rehmannia chingii” (J Nat Prod, 2016).
